Laboratory results as given in ChEMBL document CHEMBL1153963, “Phenanthrene-based tylophorine-1 (PBT-1) inhibits lung cancer cell growth through the Akt and NF-kappaB pathways” (J Med Chem, 2009).
Converted amounts (≈) assume the structure as drawn.

Experiments:
[1] = Cytotoxicity against human CL1-0 cells assessed as growth inhibition after 48 hrs by MTS assay; type: functional, cell-based
How it was run: (§1)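 Cells seeded in four replicates at 2×10^3 per well in complete RPMI 1640 with drug (0, 0.1, 0.25, 0.5, 0.75 µg/mL in the cell-line panel), 48 h at 37 °C, 5% CO2. Viability read by MTS reagent, absorbance at 490 nm, expressed as percent of untreated control; IC50 taken as concentration giving 50% growth inhibition.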

[2] = Cytotoxicity against human CL1-5 cells assessed as growth inhibition after 48 hrs by MTS assay; type: functional, cell-based; conditions: CL1-5, 48 h; how it was run: as §1
NCI-H460 = assay: Cytotoxicity against human H460 cells assessed as growth inhibition after 48 hrs by MTS assay; type: functional, cell-based; conditions: NCI-H460, 48 h; how it was run: as §1
PC-9 = assay: Cytotoxicity against human PC9 cells assessed as growth inhibition after 48 hrs by MTS assay; type: functional, cell-based; conditions: PC-9, 48 h; how it was run: as §1
A549 = assay: Cytotoxicity against human A549 cells assessed as growth inhibition after 48 hrs by MTS assay; type: functional, cell-based; conditions: A549, 48 h; how it was run: as §1
CL1-0 [3] = assay: Induction of apoptosis in human CL1-0 cells at 0.25 ug/mL after 24 hrs by propidium iodide and annexin V staining; type: functional
How it was run: (§2)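 CL1-0 cells treated with increasing concentrations for 24 h, resuspended in Annexin-binding buffer, stained with Alexa Fluor 488 Annexin V and PI for 15 min at room temperature, analyzed by flow cytometry; single-stain controls set apoptotic and necrotic windows.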

CL1-0 [4] = assay: Induction of apoptosis in human CL1-0 cells at 0.5 ug/mL after 24 hrs by propidium iodide and annexin V staining; type: functional; how it was run: as §2
CL1-0 [5] = assay: Induction of apoptosis in human CL1-0 cells at 0.75 ug/mL after 24 hrs by propidium iodide and annexin V staining; type: functional; how it was run: as §2
CL1-0 [6] = assay: Effect on PRKACA gene expression in human CL1-0 cells assessed as change in gene expression at 0.5 ug/mL after 24 hrs by DNA microarray relative to control; type: functional
How it was run: (§3)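 Total RNA from CL1-0 cells treated 24 h with 0.5 µg/mL drug or untreated; mRNA isolated and run on human DNA microarrays; genes with statistically significant twofold change versus control reported as fold change, mean ± SD.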

CL1-0 [7] = assay: Effect on CFLAR gene expression in human CL1-0 cells assessed as change in gene expression at 0.5 ug/mL after 24 hrs by DNA microarray relative to control; type: functional; how it was run: as §3
CL1-0 [8] = assay: Effect on PPP3CA gene expression in human CL1-0 cells assessed as change in gene expression at 0.5 ug/mL after 24 hrs by DNA microarray relative to control; type: functional; how it was run: as §3
CL1-0 [9] = assay: Effect on BCL2L1 gene expression in human CL1-0 cells assessed as change in gene expression at 0.5 ug/mL after 24 hrs by DNA microarray relative to control; type: functional; how it was run: as §3
CL1-0 [10] = assay: Effect on TNFRSF10B gene expression in human CL1-0 cells assessed as change in gene expression at 0.5 ug/mL after 24 hrs by DNA microarray relative to control; type: functional
How it was run: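 Total RNA extracted from treated or untreated CL1-0 cells, mRNA isolated, hybridized to human DNA microarray; genes scored by statistically significant twofold expression difference versus untreated control; fold change given as mean ± SD.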

CL1-0 [11] = assay: Effect on MAP3K14 gene expression in human CL1-0 cells assessed as change in gene expression at 0.5 ug/mL after 24 hrs by DNA microarray relative to control; type: functional; how it was run: as §3
CL1-0 [12] = assay: Effect on NFKB1A gene expression in human CL1-0 cells assessed as change in gene expression at 0.5 ug/mL after 24 hrs by DNA microarray relative to control; type: functional; how it was run: as §3
CL1-0 [13] = assay: Effect on IRAK1 gene expression in human CL1-0 cells assessed as change in gene expression at 0.5 ug/mL after 24 hrs by DNA microarray relative to control; type: functional; how it was run: as §3
CL1-0 [14] = assay: Effect on PIK3CD gene expression in human CL1-0 cells assessed as change in gene expression at 0.5 ug/mL after 24 hrs by DNA microarray relative to control; type: functional; how it was run: as §3
CL1-0 [15] = assay: Effect on AKT3 gene expression in human CL1-0 cells assessed as change in gene expression at 0.5 ug/mL after 24 hrs by DNA microarray relative to control; type: functional; how it was run: as §3
CL1-0 [16] = assay: Effect on PDK1 gene expression in human CL1-0 cells assessed as change in gene expression at 0.5 ug/mL after 24 hrs by DNA microarray relative to control; type: functional; how it was run: as §3
CL1-0 [17] = assay: Effect on PRKACA gene expression in human CL1-0 cells assessed as change in gene expression by RT-PCR relative to control; type: functional
How it was run: (§4)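 Real-time quantitative RT-PCR on CL1-0 RNA to validate microarray changes, SYBR Green chemistry with gene-specific primers, GAPDH as internal control; fold change versus untreated control reported as mean ± SD.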

CL1-0 [18] = assay: Effect on CFLAR gene expression in human CL1-0 cells assessed as change in gene expression by RT-PCR relative to control; type: functional; how it was run: as §4
CL1-0 [19] = assay: Effect on PPP3CA gene expression in human CL1-0 cells assessed as change in gene expression by RT-PCR relative to control; type: functional; how it was run: as §4
CL1-0 [20] = assay: Effect on BCL2L1 gene expression in human CL1-0 cells assessed as change in gene expression by RT-PCR relative to control; type: functional; how it was run: as §4
CL1-0 [21] = assay: Effect on TNFRSF10B gene expression in human CL1-0 cells assessed as change in gene expression by RT-PCR relative to control; type: functional
How it was run: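 Microarray hits validated by real-time quantitative RT-PCR with SYBR Green chemistry and gene-specific primers; GAPDH used as internal control; fold change versus untreated control as mean ± SD.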

CL1-0 [22] = assay: Effect on MAP3K14 gene expression in human CL1-0 cells assessed as change in gene expression by RT-PCR relative to control; type: functional; how it was run: as §4
CL1-0 [23] = assay: Effect on NFKB1A gene expression in human CL1-0 cells assessed as change in gene expression by RT-PCR relative to control; type: functional; how it was run: as §4
CL1-0 [24] = assay: Effect on IRAK1 gene expression in human CL1-0 cells assessed as change in gene expression by RT-PCR relative to control; type: functional; how it was run: as §4
CL1-0 [25] = assay: Effect on PIK3CD gene expression in human CL1-0 cells assessed as change in gene expression by RT-PCR relative to control; type: functional; how it was run: as §4
CL1-0 [26] = assay: Effect on AKT3 gene expression in human CL1-0 cells assessed as change in gene expression by RT-PCR relative to control; type: functional; how it was run: as §4
CL1-0 [27] = assay: Effect on PDK1 gene expression in human CL1-0 cells assessed as change in gene expression by RT-PCR relative to control; type: functional; how it was run: as §4
[28] = Homo sapiens, CL1-0, 48 h, read-out: IC50

## COc1ccc2c(CN3CCC(C(=O)O)CC3)cc3cc4c(cc3c2c1)OCO4
[1]; [28]
  IC50: > 2 µg/mL

## COc1ccc2c(CN3CCC(CO)CC3)cc3cc4c(cc3c2c1)OCO4
[1]; [28]
  IC50: 0.81 µg/mL (≈ 2.13 µM)
[1]; cl1-0
  IC50: Dose-dependent effect
[2]
  IC50: 0.2 µg/mL (≈ 0.527 µM)
NCI-H460
  IC50: 0.2 µg/mL (≈ 0.527 µM)
PC-9
  IC50: 0.2 µg/mL (≈ 0.527 µM)
A549
  IC50: 0.2 µg/mL (≈ 0.527 µM)
CL1-0 [3]
  Activity: 5.96%
CL1-0 [4]
  Activity: 9.56%
CL1-0 [5]
  Activity: 11.03%
CL1-0 [6]
  fold change (FC): 5.38
CL1-0 [7]
  fold change (FC): 3.01
CL1-0 [8]
  fold change (FC): 2.53
CL1-0 [9]
  fold change (FC): 2.7
CL1-0 [10]
  fold change (FC): 2.53
CL1-0 [11]
  fold change (FC): 2.25
CL1-0 [12]
  fold change (FC): 2.23
CL1-0 [13]
  fold change (FC): 2.1
CL1-0 [14]
  fold change (FC): 2.03
CL1-0 [15]
  fold change (FC): 0.48
CL1-0 [16]
  fold change (FC): 0.26
CL1-0 [17]
  fold change (FC): 1.39
CL1-0 [18]
  fold change (FC): 2.8
CL1-0 [19]
  fold change (FC): 5.31
CL1-0 [20]
  fold change (FC): 1.83
CL1-0 [21]
  fold change (FC): 1.71
CL1-0 [22]
  fold change (FC): 2.94
CL1-0 [23]
  fold change (FC): 6.8
CL1-0 [24]
  fold change (FC): 2.23
CL1-0 [25]
  fold change (FC): 1.69
CL1-0 [26]
  fold change (FC): 1.61
CL1-0 [27]
  fold change (FC): 0.56

## COc1ccc2c(CN3CCN(CCO)CC3)cc3cc4c(cc3c2c1)OCO4
[1]; [28]
  IC50: > 2 µg/mL

## COc1ccc2c(CN3CCC(CCO)CC3)cc3cc4c(cc3c2c1)OCO4.Cl
[1]; [28]
  IC50: 0.46 µg/mL
[1]; cl1-0
  IC50: Dose-dependent effect

## COc1ccc2c(CN3CCC(CCO)CC3)cc3cc4c(cc3c2c1)OCO4
[1]; [28]
  IC50: 0.37 µg/mL (≈ 0.94 µM)
[1]; cl1-0
  IC50: Dose-dependent effect

## COc1ccc2c(CN3CCN(c4ccc(Cl)cc4)CC3)cc3cc4c(cc3c2c1)OCO4
[1]; [28]
  IC50: > 2 µg/mL

## COc1ccc2c(CNCCCCCCO)cc3cc4c(cc3c2c1)OCO4
[1]; [28]
  IC50: > 2 µg/mL

## COc1ccc2c(CN3CCC(CO)CC3)cc3cc4c(cc3c2c1)OCO4.Cl
[1]; [28]
  IC50: 0.44 µg/mL
[1]; cl1-0
  IC50: Dose-dependent effect

## COc1ccc2c(CNCCCCCC(=O)O)cc3cc4c(cc3c2c1)OCO4
[1]; [28]
  IC50: > 2 µg/mL

## COc1ccc2c(CN3CCN(c4ccc(O)cc4)CC3)cc3cc4c(cc3c2c1)OCO4
[1]; [28]
  IC50: > 2 µg/mL
